Source: the M2OR odorant receptor database

Target: T1, OR5AC2 (Homo sapiens) (UniProt Q9NZP5)
T1 sequence (whole entry): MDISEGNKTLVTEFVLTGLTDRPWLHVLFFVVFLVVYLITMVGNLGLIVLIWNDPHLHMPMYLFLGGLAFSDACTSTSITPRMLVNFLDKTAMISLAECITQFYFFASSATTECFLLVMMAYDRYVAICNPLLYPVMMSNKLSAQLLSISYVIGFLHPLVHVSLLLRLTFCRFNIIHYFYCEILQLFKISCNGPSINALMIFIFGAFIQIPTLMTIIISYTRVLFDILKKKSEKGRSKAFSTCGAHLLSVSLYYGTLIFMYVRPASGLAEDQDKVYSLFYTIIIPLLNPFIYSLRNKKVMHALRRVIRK
Conditions: stereoisomer not certain
Summary of the method: (§1)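 Whether a receptor–molecule pair is responsive (active) rests on the original authors' judgment that its measured signal was statistically different from baseline. Pairs without that judgment are non-responsive (inactive). Sources used varied assay methods, commonly transient luciferase assays in mammalian cell lines.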
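Further: active if original authors judged signal statistically different from baseline.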

Row | Structure (SMILES) | odorant receptor agonist call
1 | Cc1ccc(C(C)C)cc1O | inactive
2 | CCC(=O)C=CC1C(C)=CCCC1(C)C (stereo not drawn) | inactive
3 | CCCCCC1C(=O)CCC1CC(=O)OC (stereo not drawn) | inactive
4 | CC(=O)C=CC1=C(C)CCCC1(C)C | inactive
5 | OCc1ccccc1 | inactive
6 | COc1ccc(C)cc1 | inactive
7 | CCc1ccc(CC(C)(C)C=O)cc1 | inactive
8 | C=CCOC(=O)COCCC(C)C | inactive
9 | C=CC(C)(CCC=C(C)C)OC(C)=O (stereo not drawn) | inactive
10 | CCCCCCCCC(OC(C)=O)OC(C)=O | inactive
11 | CC(CC=O)c1ccc(C(C)(C)C)cc1 (stereo not drawn) | inactive
12 | CC(C)=CCCC(C)CC=O (stereo not drawn) | inactive

Target: T2, OR5AN1 (Homo sapiens) (UniProt Q8NGI8)
T2 sequence (whole entry): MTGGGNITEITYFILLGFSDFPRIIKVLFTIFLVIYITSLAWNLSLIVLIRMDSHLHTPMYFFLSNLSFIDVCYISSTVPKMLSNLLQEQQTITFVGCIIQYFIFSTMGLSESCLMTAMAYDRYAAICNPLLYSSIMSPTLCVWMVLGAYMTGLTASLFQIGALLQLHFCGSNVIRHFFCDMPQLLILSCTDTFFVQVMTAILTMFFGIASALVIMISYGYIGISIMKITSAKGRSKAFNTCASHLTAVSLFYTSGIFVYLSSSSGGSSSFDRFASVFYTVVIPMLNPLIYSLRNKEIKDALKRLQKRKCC
Conditions: stereoisomer not certain
Summary of the method: as §1

Row | Structure (SMILES) | odorant receptor agonist call
13 | O=C1CCCCCCCCCC1 | inactive
14 | OC1CCCCCCCCCCCCCC1 | inactive
15 | O=C1C=CCCCCCCCCCCCCO1 | active
16 | CC1CC=CCCCCCCCCC(=O)C1 (stereo not drawn) | active
17 | C1CCCCCCCCCCCCCC1 | inactive
18 | CC1C(C)(C)C2=C(C(=O)CCC2)C1(C)C (stereo not drawn) | inactive
19 | O=C1CCCCCC=CCCCCCCCCO1 | active
20 | O=C1CCCCCCCCC1 | inactive
21 | CC1CCCCCCCCCCCC(=O)C1 (stereo not drawn) | active
22 | CC1CC=CCCCCCCCCCC(=O)C1 (stereo not drawn) | active
23 | O=C1CCCCCCC=CCCCCCCC1 | active
24 | CCCCCCCCCCCCCC(C)=O | inactive
25 | CCCCCCCC(=O)CCCCCCC | inactive
26 | O=C1CCCC=CCCCCCCCCCC1 | active
27 | O=C1CCCCCCCCCCCCCC1 | active
28 | CCC(=O)OCC(C)(C)OC(C)C1CCCC(C)(C)C1 (stereo not drawn) | inactive
